From article PMC9080015 (RSC Advances, 2018)
One block for each compound: values may come before it.

Tests used:
recombinant human CYP1B1 = molecular target: T1, recombinant human CYP1B1 (Homo sapiens, UniProt Q16678); test: EROD assay, recombinant human CYP1B1 inhibition; type: biochemical; conditions: selectivity for CYP1B1 over CYP1A1
T1 sequence (Q16678 1-543): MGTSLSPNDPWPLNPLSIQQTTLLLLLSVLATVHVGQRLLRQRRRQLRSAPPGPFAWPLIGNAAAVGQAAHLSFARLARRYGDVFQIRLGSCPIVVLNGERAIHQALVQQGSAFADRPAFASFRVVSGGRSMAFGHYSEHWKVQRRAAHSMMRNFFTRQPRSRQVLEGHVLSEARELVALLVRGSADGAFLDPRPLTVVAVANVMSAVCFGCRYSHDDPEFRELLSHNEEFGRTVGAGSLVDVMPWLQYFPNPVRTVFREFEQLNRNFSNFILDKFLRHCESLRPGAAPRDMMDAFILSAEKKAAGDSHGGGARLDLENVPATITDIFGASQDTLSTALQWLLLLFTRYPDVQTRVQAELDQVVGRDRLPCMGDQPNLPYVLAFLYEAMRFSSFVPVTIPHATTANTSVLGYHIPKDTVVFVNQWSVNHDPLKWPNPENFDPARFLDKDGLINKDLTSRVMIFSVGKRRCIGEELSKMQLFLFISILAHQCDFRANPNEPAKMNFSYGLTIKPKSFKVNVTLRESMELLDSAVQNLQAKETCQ

MCF-7/1B1 cells = type: cell-based, human
Procedure, shortened: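 MCF-7/1B1 cells were made by incubating parental MCF-7 with 10 nM TCDD for five days, then seeded at about 3000 cells/well in RPMI 1640/10% FBS for 24 h. Screen: 20 μM docetaxel alone or with 10 μM test compound. […] MTT read at 490 nm. Non-linear regression fit; mean ± SD of three independent measurements; Student's t test.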

CYP1A1 [1] = molecular target: T2, CYP1A1 (Homo sapiens, UniProt P04798); test: EROD assay, recombinant human CYP1A1 inhibition; type: biochemical
T2 sequence (P04798 1-512): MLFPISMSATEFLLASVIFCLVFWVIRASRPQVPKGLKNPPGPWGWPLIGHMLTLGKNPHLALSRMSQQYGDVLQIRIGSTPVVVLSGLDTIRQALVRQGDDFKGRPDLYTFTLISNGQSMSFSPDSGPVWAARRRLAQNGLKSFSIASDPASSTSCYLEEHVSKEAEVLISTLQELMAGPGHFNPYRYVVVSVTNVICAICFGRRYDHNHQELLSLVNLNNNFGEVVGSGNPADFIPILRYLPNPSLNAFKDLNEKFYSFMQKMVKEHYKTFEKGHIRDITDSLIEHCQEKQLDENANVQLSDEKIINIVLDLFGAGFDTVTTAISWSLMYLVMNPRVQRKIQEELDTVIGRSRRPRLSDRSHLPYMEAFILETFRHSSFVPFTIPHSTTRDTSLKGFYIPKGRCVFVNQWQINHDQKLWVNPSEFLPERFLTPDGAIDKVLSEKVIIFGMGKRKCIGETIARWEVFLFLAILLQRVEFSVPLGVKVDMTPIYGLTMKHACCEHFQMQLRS
Procedure, shortened: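 Supersomes with P450 reductase. Test compound is taken from 10 mM DMSO stock into Tris–HCl pH 7.4 (final DMSO <1% v/v), at several concentrations. Methanol stop. Resorufin fluorescence read at ex 544/em 590 nm. IC50 from nonlinear regression, log(inhibitor) vs normalized response, variable slope.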

CYP1A1 [2] = conditions: read-out: IC50 CYP1A1; cited from earlier work
CYP1A2 = conditions: read-out: IC50 CYP1A2; recombinant human enzyme; cited from earlier work
parental MCF-7 cells = test: MTT anti-proliferation assay in parental MCF-7 cells; type: cell-based; conditions: Homo sapiens, MCF7, read-out: IC50 of docetaxel in parental MCF-7 cells
Procedure, shortened: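 Parental MCF-7 cells were grown in RPMI 1640 with 10% FBS at 37 °C and 5% CO2. About 3000 cells/well were seeded and left 24 h, then exposed to six docetaxel concentrations. MTT read-out was absorbance at 490 nm. IC50 came from non-linear regression (log inhibitor vs normalized response, variable slope).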

IC50 ratio 1A1/1B1 (recombinant human CYP1B1): 5.5
SMILES: COc1cc2c(=O)cc(-c3cccc(Br)c3)[nH]c2c2c(OC)cccc12 [Compound 5e, 2-(3-Bromophenyl)-6,10-dimethoxybenzo[h]quinolin-4(1H)-one]
antiproliferative activity of the compound alone (MCF-7/1B1 cells; MCF-7/1B1 cells, varying concentrations, no docetaxel): a significant antiproliferative activity was not observed

IC50 (CYP1A1 [1]): 62.8 nM
SMILES: O=c1cc(-c2ccccc2)oc2c1ccc1ccccc12 [ANF, α-Naphthoflavone]
IC50 (CYP1A1 [2]): 60 nM

fold resistance of MCF-7/1B1 cells to docetaxel versus parental MCF-7 cells (MCF-7/1B1 cells): 5 fold
SMILES: CC(=O)O[C@@]12CO[C@@H]1C[C@H](O)[C@@]1(C)C(=O)[C@H](O)C3=C(C)[C@@H](OC(=O)[C@H](O)[C@@H](NC(=O)OC(C)(C)C)c4ccccc4)C[C@@](O)([C@@H](OC(=O)c4ccccc4)[C@H]21)C3(C)C [docetaxel, reference compound]
IC50 (parental MCF-7 cells): 29500 nM
